Results of several laboratories.
Each line is one published result; the experiments were not run side by side.
Target: Mitogen-activated protein kinase 11 (MAPK11, Homo sapiens, UniProt Q15759)
Technique: competition with immobilised ligand

Structure (SMILES)	observed	tested at	remaining binding
O=C(c1ccc(Nc2nccc(-c3cc4ccccc4s3)n2)cc1)N1CCC(N2CCCC2)CC1	binding	1 µM	95%
CSc1cccnc1N1CCN(Cc2nc3ccccc3[nH]2)CC1	cell-free assay	1 µM	100%
CNC(=O)[C@@H]1CC[C@@H](n2c(-c3ccc4cnccc4c3)nc3ccc(C(=O)NCc4cccc(C(N)=O)c4)cc32)C1	binding	1 µM	100%
C[C@@H]1CCN(c2nccc(-c3cnn4ncccc34)n2)C1	binding	1 µM	100%
CC(C)(C)c1ccc(-c2nc(CBr)nn2-c2cccc(O)c2)cc1	cell-free assay	10 µM	99%
C[C@@H]1CN(c2ccc3ncc(-c4ccc5[nH]nc(C6CC6)c5c4)n3n2)C[C@H](C)O1	binding	0.5 µM	100%
COc1cnc(Nc2cccc(S(N)(=O)=O)c2)nc1N1CCN(c2ccccc2)CC1	binding	1 µM	100%
FC(F)(F)Oc1cccc(-c2cnc3ccc(-c4ccncc4)nn23)c1	cell-free assay	5 µM	89%
c1cnn2ncc(-c3ccnc(N4CCC45COC5)n3)c2c1	binding	1 µM	100%
O=C(N[C@H]1CCCCC/C=C\C2C[C@@]2(C(=O)O)NC(=O)[C@@H]2C[C@@H](Oc3ccncc3)CN2C1=O)OC1CCCC1 (stereo partly shown)	binding	1 µM	100%
N[C@@H]1CCN(c2nccc(-c3cnn4ncccc34)n2)C1	binding	1 µM	100%
CCS(=O)(=O)c1cc2cc(C[C@@](O)(CC(C)(C)c3ccc(F)cc3C(N)=O)C(F)(F)F)[nH]c2cn1	cell-free assay	1 µM	100%
O=C(c1ccc(Nc2ncc(Cl)c(-c3ccc(Cl)s3)n2)cc1)N1CCC(N2CCCC2)CC1	binding	1 µM	73%
O=S(=O)(NC1CCC(c2cc(F)ccc2F)(S(=O)(=O)c2ccc(Cl)cc2)CC1)C(F)(F)F (stereo not shown)	cell-free assay	1 µM	94%
Nc1ncc2c(n1)-c1c([nH]c3ccc(C#CC4CC4)cc13)CCCC2	binding	1 µM	100%
CN(C)c1nccc(-c2cnn3ncccc23)n1	binding	1 µM	100%
C[C@@]1(Cc2ccc(C#N)cc2)C(=O)N(c2cc(Cl)cc(Cl)c2)c2ncc(C(=O)NC3(c4nc(C5CCC5)no4)CC3)n21	cell-free assay	1 µM	100%
O=C(Nc1c[nH]nc1C(=O)NC1CCNCC1)c1cc(F)cc(F)c1	binding	1 µM	97%
C[C@@H]1CN(c2cc(-c3n[nH]c4ccc(OC5(C)CC5)cc34)ncn2)C[C@H](C)O1	cell-free assay	0.1 µM	89%
c1cncc(-c2cccc(Nc3nccc(NC4CCCCC4)n3)c2)c1	binding	10 µM	89%
Cc1cnn2ncc(-c3ccnc(N(C)C)n3)c2c1	binding	1 µM	100%
CN(C)c1ncnc(-c2ccc3nc(Nc4cc(CN5CCN(C(=O)CC(F)(F)F)CC5)ccn4)[nH]c3c2)c1Cl	cell-free assay	1 µM	97%
